Assay results as given in ChEMBL document CHEMBL4732146, “Nitric oxide-donating and reactive oxygen species-responsive prochelators based on 8-hydroxyquinoline as anticancer agents” (Eur J Med Chem, 2021).
One block for each compound: values may come before it. Calls of active or inactive are those of the source. No cut-off for these calls is given here.

Legend:
SW1990 [1] = assay: Cytotoxicity against human SW1990 cells assessed as reduction in cell viability at 10 to 20 uM measured after 48 hrs by MTT assay; type: functional, cell-based; details: dose 10-20 µM
Summary of the method: (§1)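 MTT assay with 48 h compound exposure at 10 or 20 µM. Cells seeded 6 × 10⁴ per well and grown 24 h beforehand. MTT 4 h, DMSO solubilisation, A490 read. Percent cell death given as mean ± SD, n = 3.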

SW1990 [2] = assay: Induction of apoptosis in human SW1990 cells at 12 uM measured after 24 hrs by Annexin V-FITC/propidium iodide staining based flow cytometry; type: functional, cell-based
Summary of the method: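 SW1990 cells seeded 5 × 10⁵ per well and grown 24 h, then treated 24 h at 8 or 12 µM. Optional 1 h pretreatment with 20 mM NAC or 50 µM carboxyl-PTIO before 12 µM treatment. Cells stained with annexin V-FITC 15 min and PI 5 min at room temperature in the dark, then analysed by flow cytometry. Mean ± SD, n = 3.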

[3] = Metal chelating activity assessed as compound-Cu2+ complex formation measured after 40 mins by calcein dye based fluorescence assay; details: dose 10-50 µM
Summary of the method: (§2)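 Calcein (10 µM) in 50 mM HEPES was quenched by 10 µM CuCl₂ (or FeCl₃ for the Fe³⁺ arm). Chelator was added from DMSO stock to a final 10 or 50 µM and incubated 40 min at room temperature. Recovery rate was calculated from fluorescence (λex 485 / λem 520 nm); n = 3.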

[4] = Metal chelating activity assessed as compound-Fe3+ complex formation measured after 40 mins by calcein dye based fluorescence assay; details: dose 10-50 µM; summary of the method: as §2
[5] = Drug metabolism in human PANC-1 cells assessed as nitric oxide release at 10 uM measured after 8 hrs by Griess assay; type: ADME, cell-based; details: panc-1, 8 h
Summary of the method: (§3)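 Cells exposed 8 h to 10 µM compound. Nitrite measured by Griess reagent kit at 540 nm against a NaNO₂ calibration curve. Mean ± SD, n = 3.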

[6] = Drug metabolism in human SW1990 cells assessed as nitric oxide release at 10 uM measured after 8 hrs by Griess assay; type: ADME, cell-based; details: sw1990, 8 h; summary of the method: as §3
A549 [7] = assay: Cytotoxicity against human A549 cells assessed as reduction in cell viability at 10 to 20 uM measured after 48 hrs by MTT assay; type: functional, cell-based; details: dose 10-20 µM
HeLa [8] = assay: Cytotoxicity against human HeLa cells assessed as reduction in cell viability at 10 to 20 uM measured after 48 hrs by MTT assay; type: functional, cell-based; details: dose 10-20 µM
HepG2 [9] = assay: Cytotoxicity against human HepG2 cells assessed as reduction in cell viability at 10 to 20 uM measured after 48 hrs by MTT assay; type: functional, cell-based; details: dose 10-20 µM; summary of the method: as §1
MCF7 [10] = assay: Cytotoxicity against human MCF7 cells assessed as reduction in cell viability at 10 to 20 uM measured after 48 hrs by MTT assay; type: functional, cell-based; details: dose 10-20 µM; summary of the method: as §1
PANC-1 [11] = assay: Cytotoxicity against human PANC-1 cells assessed as reduction in cell viability at 10 uM measured after 48 hrs by MTT assay; type: functional, cell-based; summary of the method: as §1
PANC-1 [12] = assay: Cytotoxicity against human PANC-1 cells assessed as reduction in cell viability at 20 uM measured after 48 hrs by MTT assay relative to control; type: functional; summary of the method: as §1
A549 [13] = assay: Cytotoxicity against human A549 cells assessed as reduction in cell viability measured after 48 hrs by MTT assay; type: functional, cell-based; details: A549, 48 h
HeLa [14] = assay: Cytotoxicity against human HeLa cells assessed as reduction in cell viability measured after 48 hrs by MTT assay; type: functional, cell-based
HepG2 [15] = assay: Cytotoxicity against human HepG2 cells assessed as reduction in cell viability measured after 48 hrs by MTT assay; type: functional, cell-based; details: HepG2, 48 h
Summary of the method: (§4)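 Cells seeded 6 × 10⁴ per well, cultured 24 h at 37 °C under 5% CO₂, then exposed to compound for 48 h, with or without 50 µM CuCl₂ or FeCl₃ co-incubation. MTT added for 4 h at 37 °C, formazan dissolved in DMSO, A490 read. IC50 reported as mean (SD), n = 3.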

MCF7 [16] = assay: Cytotoxicity against human MCF7 cells assessed as reduction in cell viability measured after 48 hrs by MTT assay; type: functional, cell-based; details: MCF7, 48 h; summary of the method: as §4
PANC-1 [17] = assay: Cytotoxicity against human PANC-1 cells assessed as reduction in cell viability measured after 48 hrs by MTT assay; type: functional, cell-based; details: PANC-1, 48 h; summary of the method: as §4
HCT-116 [18] = assay: Cytotoxicity against human HCT-116 cells assessed as reduction in cell viability measured after 48 hrs by MTT assay; type: functional, cell-based; details: HCT-116, 48 h; summary of the method: as §4
PC-3 [19] = assay: Cytotoxicity against human PC-3 cells assessed as reduction in cell viability measured after 48 hrs by MTT assay; type: functional, cell-based; details: PC-3, 48 h; summary of the method: as §4
SW1990 [20] = assay: Cytotoxicity against human SW1990 cells assessed as reduction in cell viability measured after 48 hrs by MTT assay; type: functional, cell-based; details: SW1990, 48 h; summary of the method: as §4
A549 [21] = assay: Cytotoxicity against human A549 cells assessed as reduction in cell viability measured after 48 hrs in presence of CuCl2 by MTT assay; type: functional, cell-based; details: A549, 48 h
HeLa [22] = assay: Cytotoxicity against human HeLa cells assessed as reduction in cell viability measured after 48 hrs in presence of CuCl2 by MTT assay; type: functional, cell-based
HepG2 [23] = assay: Cytotoxicity against human HepG2 cells assessed as reduction in cell viability measured after 48 hrs in presence of CuCl2 by MTT assay; type: functional, cell-based; details: HepG2, 48 h; summary of the method: as §4
MCF7 [24] = assay: Cytotoxicity against human MCF7 cells assessed as reduction in cell viability measured after 48 hrs in presence of CuCl2 by MTT assay; type: functional, cell-based; details: MCF7, 48 h; summary of the method: as §4
PANC-1 [25] = assay: Cytotoxicity against human PANC-1 cells assessed as reduction in cell viability measured after 48 hrs in presence of CuCl2 by MTT assay; type: functional, cell-based; details: PANC-1, 48 h; summary of the method: as §4
HCT-116 [26] = assay: Cytotoxicity against human HCT-116 cells assessed as reduction in cell viability measured after 48 hrs in presence of CuCl2 by MTT assay; type: functional, cell-based; details: HCT-116, 48 h; summary of the method: as §4
PC-3 [27] = assay: Cytotoxicity against human PC-3 cells assessed as reduction in cell viability measured after 48 hrs in presence of CuCl2 by MTT assay; type: functional, cell-based; details: PC-3, 48 h; summary of the method: as §4
SW1990 [28] = assay: Cytotoxicity against human SW1990 cells assessed as reduction in cell viability measured after 48 hrs in presence of CuCl2 by MTT assay; type: functional, cell-based; details: SW1990, 48 h; summary of the method: as §4
A549 [29] = assay: Cytotoxicity against human A549 cells assessed as reduction in cell viability measured after 48 hrs in presence of FeCl3 by MTT assay; type: functional, cell-based; details: A549, 48 h
HeLa [30] = assay: Cytotoxicity against human HeLa cells assessed as reduction in cell viability measured after 48 hrs in presence of FeCl3 by MTT assay; type: functional, cell-based
HepG2 [31] = assay: Cytotoxicity against human HepG2 cells assessed as reduction in cell viability measured after 48 hrs in presence of FeCl3 by MTT assay; type: functional, cell-based; details: HepG2, 48 h; summary of the method: as §4
MCF7 [32] = assay: Cytotoxicity against human MCF7 cells assessed as reduction in cell viability measured after 48 hrs in presence of FeCl3 by MTT assay; type: functional, cell-based; details: MCF7, 48 h; summary of the method: as §4
PANC-1 [33] = assay: Cytotoxicity against human PANC-1 cells assessed as reduction in cell viability measured after 48 hrs in presence of FeCl3 by MTT assay; type: functional, cell-based; details: PANC-1, 48 h; summary of the method: as §4
HCT-116 [34] = assay: Cytotoxicity against human HCT-116 cells assessed as reduction in cell viability measured after 48 hrs in presence of FeCl3 by MTT assay; type: functional, cell-based; details: HCT-116, 48 h; summary of the method: as §4
PC-3 [35] = assay: Cytotoxicity against human PC-3 cells assessed as reduction in cell viability measured after 48 hrs in presence of FeCl3 by MTT assay; type: functional, cell-based; details: PC-3, 48 h; summary of the method: as §4
SW1990 [36] = assay: Cytotoxicity against human SW1990 cells assessed as reduction in cell viability measured after 48 hrs in presence of FeCl3 by MTT assay; type: functional, cell-based; details: SW1990, 48 h; summary of the method: as §4
[37] = Cytotoxicity against human H6C7 cells assessed as reduction in cell viability measured after 48 hrs by MTT assay; type: cell-based; details: H6C7, 48 h; summary of the method: as §4
[38] = Cytotoxicity against human RWPE2 cells assessed as reduction in cell viability measured after 48 hrs by MTT assay; type: cell-based; details: RWPE2, 48 h; summary of the method: as §4

Compound: O=C(NCCCOc1no[n+]([O-])c1S(=O)(=O)c1ccccc1)c1ccc2cccc(OCc3ccccc3)c2n1
Activity (SW1990 [1]): inactive
Activity (SW1990 [2]): Active

Activity [3]: Dose-dependent effect
Activity [4]: Dose-dependent effect
Drug metabolism [5]: Metabolite_Detected
Drug metabolism [6]: Metabolite_Detected
Compound: O=C(c1ccc2cccc(O)c2n1)N1CCC(Oc2no[n+]([O-])c2S(=O)(=O)c2ccccc2)CC1
Activity (A549 [7]): Active
Activity (HeLa [8]): Active
Activity (HepG2 [9]): Active
Activity (MCF7 [10]): Active
Activity (PANC-1 [11]): Active
Activity (PANC-1 [12]): 82.3%
IC50 (A549 [13]): 7.8 µM
IC50 (HeLa [14]): 33.9 µM
IC50 (HepG2 [15]): 14.6 µM
IC50 (MCF7 [16]): 15.4 µM
IC50 (PANC-1 [17]): 9.05 µM
IC50 (HCT-116 [18]): 11.2 µM
IC50 (PC-3 [19]): 10.4 µM
IC50 (SW1990 [20]): 6.59 µM
IC50 (A549 [21]): 2.16 µM
IC50 (HeLa [22]): 9.77 µM
IC50 (HepG2 [23]): 4.05 µM
IC50 (MCF7 [24]): 3.07 µM
IC50 (PANC-1 [25]): 1.32 µM
IC50 (HCT-116 [26]): 3.29 µM
IC50 (PC-3 [27]): 5.02 µM
IC50 (SW1990 [28]): 0.79 µM
IC50 (A549 [29]): 12.4 µM
IC50 (HeLa [30]): 37.9 µM
IC50 (HepG2 [31]): 19.9 µM
IC50 (MCF7 [32]): 17 µM
IC50 (PANC-1 [33]): 14.8 µM
IC50 (HCT-116 [34]): 17.2 µM
IC50 (PC-3 [35]): 14.6 µM
IC50 (SW1990 [36]): 10.6 µM
IC50 [37]: 13.2 µM
IC50 [38]: 7.04 µM
